MEKK3 PB1 HTS – modulators of MEKK3-MEK5 PB1 binding, primary screen, biochemical, wildtype MEKK3, multiplex bead flow cytometry, Alexa488-MEK5; Mitogen-activated protein kinase kinase kinase 3 (Homo sapiens), Q99759; bead-based flow cytometry, Alexa488-MEK5 binding to MEKK3; actives lie on both sides; 0 = blocked by unlabeled MEK5, 100 = vehicle; binding response (% of control), % at 10 µM; actives 1.4% (n = 290,000); AID 1529, 2009;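 active means binding response more than 3 SD above or below the average of its plate-row segment, actives on both sides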;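 further: Alexa488 bead fluorescence after subtracting the streptavidin-only scavenger bead signal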
MEKK2 mut-MEK5 – MEK5 binding signal on mutant MEKK2 PB1, primary screen, biochemical, multiplex bead flow cytometry, Alexa488-MEK5; Alexa488-MEK5 binding to MEKK2 mutant; percent response, % at 10 µM; actives 0.35% (n = 290,000); in the data active means percent response above about 24%, passing the limit was not always enough
UBC13 inh – UBC13 polyubiquitin chain formation inhibitors, primary screen, biochemical, TR-FRET, uHTS; Ubiquitin-conjugating enzyme E2 N (Homo sapiens), P61088; inhibition, % at 20 µM; actives 0.47% (n = 330,000); AID 485273, 2010; in the data active means inhibition above about 45%, passing the limit was not always enough
Target sequence (P61088 whole entry, looked up): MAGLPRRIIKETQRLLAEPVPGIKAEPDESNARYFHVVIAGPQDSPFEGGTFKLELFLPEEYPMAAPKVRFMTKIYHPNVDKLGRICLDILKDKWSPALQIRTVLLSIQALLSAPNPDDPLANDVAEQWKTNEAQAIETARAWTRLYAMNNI
Apaf1 inhib – inhibitors of human Apaf-1 apoptosome, primary screen, biochemical, DEVD-Rh110 fluorescence, uHTS. Apoptotic protease-activating factor 1 (Homo sapiens), O14727. reconstituted apoptosome caspase-3 activity. inhibition, % at 20 µM. actives 0.71% (n = 330,000). AID 489030, 2010; active means inhibition of at least 40% at 20 µM;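 further: plate controls were DMSO wells for no effect and DEVD-CHO caspase inhibitor wells for full effect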
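Material: biochemical Apaf-1 apoptosome reconstitution. Medium: Hepes buffer, pH 7.5. Also added: cytochrome c activation, bis-DEVD rhodamine 110 substrate. Timing: 30 min compound preincubation, 50 min activation, room temperature. Measured by: rhodamine 110 fluorescence at Ex 480/Em 540 nm.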
MEKK2wt PB1 HTS – modulators of MEK5 binding to wildtype MEKK2, primary screen, biochemical, multiplex bead flow cytometry, Alexa488-MEK5. Mitogen-activated protein kinase kinase kinase 2 (Homo sapiens), Q9Y2U5. Alexa488-MEK5 binding to MEKK2 WT; actives lie on both sides. binding response (% of control), % at 10 µM. actives 1.1% (n = 290,000); in the data active means binding response below about 67% or above about 130%
UCH37 inh – inhibitors of human UCH37 deubiquitinase, primary screen, biochemical, Ub-AMC cleavage, fluorescence; Ubiquitin carboxyl-terminal hydrolase isozyme L5 (Homo sapiens), Q9Y5K5; purified proteasome/UCH37; inhibition, % (no concentration beside the values); actives 0.33% (n = 330,000); AID 588478, 2011;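 active means mean inhibition over replicate wells above about 20%, limit read from the data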;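 further: 0% = compound-free wells with enzyme and 100% = wells lacking proteasome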
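Schedule: 30 min plus 25 min, room temperature / Material: human UCH37 within purified proteasomes / Technique: AMC fluorescence intensity at 355/460 nm / Buffer or medium: pH 7.4 Tris-HCl (50 mM) with ovalbumin, ATP-MgCl2, DTT / Controls: wells without proteasome as full block, compound-free enzyme plus substrate as uninhibited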
MEKK2wt confirm – modulators of MEK5 binding to wildtype MEKK2, confirmation, biochemical, single concentration, multiplex bead flow cytometry; shares compounds with MEKK3 PB1 HTS; Alexa488-MEK5 binding to MEKK2 WT; actives lie on both sides; binding response (% of control), % at 10 µM; actives 2.4% (n = 5,900); AID 1892, 2009; in the data active means binding response below about 16% or above about 210%; inactive means in between
MEKK2mut-MEK5 – mutant MEKK2 PB1-MEK5 binding signal retest – biochemical, single concentration, multiplex bead flow cytometry, confirmation. actives 2% (n = 5,900). Alexa488-MEK5 binding to MEKK2 mutant. shares compounds with MEKK3 PB1 HTS. AID 1893, 2009. percent response, % at 10 µM; in the data active means percent response mostly above about 71%, no sharp cut-off; inactive means mostly below about 38%;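 further: higher means compound restores mutant binding toward wildtype level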
MEKK3 confirm – MEKK3 wild-type PB1 binding to MEK5, inhibitors, confirmation, biochemical, bead multiplex flow cytometry, single concentration, wildtype | shares compounds with MEKK3 PB1 HTS | Alexa488-MEK5 binding to MEKK3; active compounds read low | binding response (% of control), % at 10 µM | actives 1.8% (n = 5,900) | AID 1894, 2009;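 active means binding response below 72% of control, or above a set upper limit, though filed actives all read lower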;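 further: 100% = DMSO only wells and 0% = binding blocked by excess unlabeled MEK5; lower values mean stronger disruption of MEK5 binding to MEKK3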
Casp3 UBC13 ctr – CASP3 inhibitor validation, counterassay for project on UBE2N polyubiquitination blockers, biochemical, one dose; shares compounds with UBC13 inh; Recombinant caspase-3, Caspase-Glo 3/7 luminescence, 60 min; actives 4% (n = 1,400); inhibition, % at 20 µM;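 active means mean inhibition across replicates above about 26%, limit read from the data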;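 further: plate controls were DMSO with caspase-3 for no effect and DMSO wells lacking enzyme for full effect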
Target sequence (P42574 whole entry, looked up): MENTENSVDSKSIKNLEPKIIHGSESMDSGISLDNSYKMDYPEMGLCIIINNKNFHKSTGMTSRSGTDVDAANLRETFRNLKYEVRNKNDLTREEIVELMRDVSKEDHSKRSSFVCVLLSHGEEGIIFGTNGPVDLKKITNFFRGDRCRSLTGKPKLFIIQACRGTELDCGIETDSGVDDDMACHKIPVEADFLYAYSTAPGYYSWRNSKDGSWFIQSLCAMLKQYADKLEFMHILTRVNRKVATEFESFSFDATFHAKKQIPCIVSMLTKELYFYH
UBC13 confirm – UBC13 polyubiquitination inhibitors, single-point retest, confirmation, biochemical, TR-FRET, single concentration. shares compounds with UBC13 inh. inhibition, % at 10 µM. actives 68% (n = 1,400). AID 488859, 2010; in the data active means inhibition above about 45%
Apaf-1 inh conf – Apaf-1 inhibitors, single-dose retest, confirmation, biochemical, fluorescence, DEVD-Rh110, 20 µM | reconstituted apoptosome, caspase-3 DEVD-Rh110 fluorescence | shares compounds with Apaf1 inhib | actives 25% (n = 1,800) | inhibition, % at 20 µM;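 active means mean inhibition of at least 40% at 20 µM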;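 further: plate controls were DMSO wells for no effect and DEVD-CHO caspase inhibitor control wells for full effect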
Rh110 interf inh – Rh110 fluorescence interference by putative Apaf-1 inhibitors, confirmation, artefact control for Apaf-1 inhibitor project, biochemical, 20 µM; shares compounds with Apaf1 inhib; quenched caspase reaction; activation (fluorescence interference), % at 20 µM; 1,800 tested, under 10 active; AID 504615, 2011;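 active means signal rise of 40% or more at 20 µM, treated as a fluorescence artifact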
Apaf1 inh interf – fluorescence interference of Apaf-1 inhibitor hits, dose response, artefact control for Apaf-1 inhibitor project | shares compounds with Apaf1 inhib | fluorescence interference counterscreen, Apaf-1 assay format | IC50, µM | 460 tested, under 10 active | AID 588538, 2011; call rule not given here
* hit, by the source's call; . = not tested or not shown; [ ] = remark or other dose. An excerpt weighted towards active compounds, which were near 3% of everything screened.

SMILES	MEKK3 PB1 HTS	MEKK2 mut-MEK5	UBC13 inh	Apaf1 inhib	MEKK2wt PB1 HTS	UCH37 inh	MEKK2wt confirm	MEKK2mut-MEK5	MEKK3 confirm	Casp3 UBC13 ctr	UBC13 confirm	Apaf-1 inh conf	Rh110 interf inh	others
Cc1onc(-c2ccccc2Cl)c1C(=O)NCc1ccc2c(c1)cc(C)n2C	59.0*[inhibitor]	-8.0	13.1	53.1*	43.0*[inhibitor]	4.2	93.0	-3.0	99.0	.	.	19.3	0.9
O=C(NNc1ccc(C2CCCCC2)cc1)C(O)(c1ccccc1)c1cccs1 (stereo not given)	105.0	0.0	1.3	27.7	94.0	4.0	.	.	.	.	.	.	.
O=C(Cn1nc(CNc2ccc(Cl)cc2)[n+]2c1CCCCC2)c1ccc(Br)cc1	99.0	0.0	42.1	25.3	120.0	3.0	.	.	.	.	.	.	.
C#CCOCCOCCOCCNc1nc(N2CCOCC2)nc(N2CCN(C(=O)[C@H](CCCN=C(N)N)n3cc(C(N)[C@@H](C)CC)nn3)CC2)n1 (stereo not given in full)	.	.	30.0	25.3	.	2.5	.	.	.	.	.	.	.
Cc1ccc(-n2nc3c(c2NC(=O)c2ccco2)CS(=O)(=O)C3)cc1C	102.0	6.0	-16.5	-390.6	101.0	4.4	.	.	.	.	.	.	.
CCN(CC)CCOC(=O)c1ccc(NC(=O)CCCN2C(=O)S/C(=C/c3ccc(OC)cc3)C2=S)cc1	106.0	44.0*	22.5	44.1*	192.0*	9.8	111.0	2.0	87.0	.	.	26.9	6.9
CN(C)CCCNc1cc(C(C)(C)C)nc2c(-c3ccc(Cl)cc3)cnn12	102.0	35.0	88.7*	58.3*	190.0*	-221.7	250.0*	89.0*	112.0	-0.9	94.7*	38.1	25.4
O=C(CSCc1ccc(Br)cc1)N1CCOCC1	99.0	0.0	8.9	-11.9	99.0	-2.2	.	.	.	.	.	.	.

Screening data from PubChem BioAssay.
